Measured values reported in ChEMBL document CHEMBL2203229, “Structure Activity Relationship Study of the Cleistriosides and Cleistetrosides for Antibacterial/Anticancer Activity” (ACS Med Chem Lett, 2012).
pIC50: −log10 of the molar value. Converted amounts (≈) assume the structure as drawn.

Legend:
BT-549 = assay: Growth inhibition of human BT549 cells after 48 hrs by sulforhodamine B assay; format: functional; conditions: BT-549, 48 h
In short: (§1)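 Cells in RPMI 1640 with 5% FBS, plated at 5,000–40,000/well and grown 24 h. Time-zero plates fixed with TCA. Five drug concentrations, 48 h at 37 °C, 5% CO₂. Fixation with TCA (10% final for adherent lines; 16% final for suspension lines), staining with 0.4% SRB, reading at 515 nm. GI50 is the concentration giving a 50% reduction in net protein increase relative to time zero.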

MCF7 = assay: Growth inhibition of human MCF7 cells after 48 hrs by sulforhodamine B assay; format: functional; conditions: MCF7, 48 h; in short: as §1
DU-145 = assay: Growth inhibition of human DU145 cells after 48 hrs by sulforhodamine B assay; format: functional; conditions: DU-145, 48 h; in short: as §1
PC-3 = assay: Growth inhibition of human PC3 cells after 48 hrs by sulforhodamine B assay; format: functional; conditions: PC-3, 48 h; in short: as §1
CAKI-1 = assay: Growth inhibition of human CAKI-1 cells after 48 hrs by sulforhodamine B assay; format: functional; conditions: CAKI-1, 48 h; in short: as §1
A498 = assay: Growth inhibition of human A498 cells after 48 hrs by sulforhodamine B assay; format: functional; conditions: A498, 48 h; in short: as §1
[1] = Growth inhibition of human NCI-ADR-RES cells after 48 hrs by sulforhodamine B assay; format: functional; in short: as §1
OVCAR-3 = assay: Growth inhibition of human OVCAR3 cells after 48 hrs by sulforhodamine B assay; format: functional; conditions: OVCAR-3, 48 h; in short: as §1
SK-MEL-5 = assay: Growth inhibition of human SK-MEL-5 cells after 48 hrs by sulforhodamine B assay; format: functional; conditions: SK-MEL-5, 48 h; in short: as §1
MDA-MB-435 = assay: Growth inhibition of human MDA-MB-435 cells after 48 hrs by sulforhodamine B assay; format: functional; conditions: MDA-MB-435, 48 h; in short: as §1
SF-539 = assay: Growth inhibition of human SF539 cells after 48 hrs by sulforhodamine B assay; format: functional; conditions: SF-539, 48 h; in short: as §1
SNB-75 = assay: Growth inhibition of human SNB75 cells after 48 hrs by sulforhodamine B assay; format: functional; conditions: SNB-75, 48 h; in short: as §1
HCT-15 = assay: Growth inhibition of human HCT15 cells after 48 hrs by sulforhodamine B assay; format: functional; conditions: HCT-15, 48 h; in short: as §1
HT-29 = assay: Growth inhibition of human HT-29 cells after 48 hrs by sulforhodamine B assay; format: functional; conditions: HT-29, 48 h; in short: as §1
NCI-H460 [2] = assay: Growth inhibition of human NCI-H460 cells after 48 hrs by sulforhodamine B assay; format: functional; conditions: NCI-H460, 48 h; in short: as §1
A549 = assay: Growth inhibition of human A549 cells after 48 hrs by sulforhodamine B assay; format: functional; conditions: A549, 48 h; in short: as §1
SR = assay: Growth inhibition of human SR cells after 48 hrs by sulforhodamine B assay; format: functional; in short: as §1
RPMI-8226 = assay: Growth inhibition of human RPMI8226 cells after 48 hrs by sulforhodamine B assay; format: functional; conditions: RPMI-8226, 48 h; in short: as §1
NCI-H460 [3] = assay: Cytotoxicity against human NCI-H460 cells assessed as inhibition of cell viability by MTT assay; format: functional, cell-based
In short: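 NCI-H460 cells in RPMI 1640 with 10% FBS and 2 mM glutamine at 37 °C, 5% CO₂. Seeded at 10,000 cells/well for 12 h, then dosed in 1% FBS medium (DMSO below 0.1% final). MTT (10 µL of 5 mg/mL) for 4 h, formazan dissolved in DMSO for 45 min, absorbance at 562 nm. Triplicate wells, at least three runs (N = 9).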

[4] = Antibacterial activity against Bacillus subtilis JH642 containing trpC2 pheA1 assessed as growth inhibition after 16 hrs by broth dilution method; format: functional, Bacillus subtilis subsp. subtilis str. JH642
In short: (§2)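 Strains grown overnight in LB, diluted 10-fold, shaken at 37 °C for 45 min–1 h (~10⁸ CFU/mL), then diluted ~1000-fold to ~10⁵ CFU/mL. Broth dilution in LB: 20 mM DMSO stocks, 1:2 serial dilutions giving seven concentrations, inoculum added 1:1. OD600 read with shaking.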

Escherichia coli [5] = assay: Antibacterial activity against Escherichia coli K-12 BAS901 harboring genetically modified imp-4213, zab4292::Tn5 assessed as growth inhibition after 16 hrs by broth dilution method; format: functional; conditions: K-12 BAS901, 16 h
In short: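 Kanamycin-resistant strain grown overnight in LB with kanamycin 50 µg/mL, diluted 10-fold, then shaken at 37 °C for 45 min–1 h (~10⁸ CFU/mL). Diluted ~1000-fold to 10⁵ CFU/mL in LB. DMSO stocks (20 mM) prepared as 4X working solutions in LB. Seven 1:2 serial dilutions mixed with equal-volume inoculum. OD600 read with shaking.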

Escherichia coli [6] = assay: Antibacterial activity against Escherichia coli K-12 MG1655 assessed as growth inhibition after 16 hrs by broth dilution method; format: functional; conditions: K-12 substr. MG1655, 16 h; in short: as §2

SMILES | GI50 (BT-549) [nM] | GI50 (MCF7) [nM] | GI50 (DU-145) [nM] | GI50 (PC-3) [nM] | GI50 (CAKI-1) [nM] | GI50 (A498) [nM] | GI50 [1] [nM] | GI50 (OVCAR-3) [nM] | GI50 (SK-MEL-5) [nM] | GI50 (MDA-MB-435) [nM] | GI50 (SF-539) [nM] | GI50 (SNB-75) [nM] | GI50 (HCT-15) [nM] | GI50 (HT-29) [nM] | GI50 (NCI-H460 [2]) [nM] | GI50 (A549) [nM] | GI50 (SR) [nM] | GI50 (RPMI-8226) [nM] | pIC50 (NCI-H460 [3]) | MIC [4] [µM] | further results
CCCCCCCCCCCCO[C@@H]1O[C@@H](C)[C@H](O[C@@H]2O[C@@H](C)[C@H](OC(C)=O)[C@@H](O[C@@H]3O[C@@H](C)[C@H](O)[C@@H](OC(C)=O)[C@H]3OC(C)=O)[C@H]2O)[C@@H](O)[C@H]1O | 4540 | 1620 | 2480 | 890 | 6570 | 5130 | 7920 | 1490 | 1230 | 1490 | 3100 | 900 | 7380 | 1210 | 1540 | 2080 | 1200 | 1000 | 4.90 | 8 (≈ 6.01 µg/mL) | MIC (Escherichia coli [5]): 32 µM (≈ 24 µg/mL); MIC (Escherichia coli [6]): > 64 µM
CCCCCCCCCCCCO[C@@H]1O[C@@H](C)[C@H](O[C@@H]2O[C@@H](C)[C@H](OC(C)=O)[C@@H](O[C@@H]3O[C@@H](C)[C@H](OC(C)=O)[C@@H](O)[C@H]3OC(C)=O)[C@H]2O)[C@@H](O)[C@H]1O | 7900 | 4840 | 7940 | 2370 | 8780 | 6730 | 9290 | 5910 | 6210 | 7680 | 7110 | 3420 | 8390 | 4350 | 6320 | 6690 | 3200 | 4120 | 4.04 | 32 (≈ 24 µg/mL) | MIC (Escherichia coli [5]): > 64 µM; MIC (Escherichia coli [6]): > 64 µM
CCCCCCCCCCCCO[C@@H]1O[C@@H](C)[C@H](O[C@@H]2O[C@@H](C)[C@H](OC(C)=O)[C@@H](O[C@@H]3O[C@@H](C)[C@H](O)[C@@H](O[C@@H]4O[C@@H](C)[C@H](OC(C)=O)[C@@H](OC(C)=O)[C@H]4OC(C)=O)[C@H]3OC(C)=O)[C@H]2O)[C@@H](O)[C@H]1O | 880 | 940 | 790 | 750 | 600 | 20 | 2240 | 800 | 820 | 840 | 910 | 620 | 1520 | 910 | 960 | 970 | 850 | 920 | 5.01 | > 64 | MIC (Escherichia coli [5]): > 64 µM; MIC (Escherichia coli [6]): > 64 µM
CCCCCCCCCCCCO[C@@H]1O[C@@H](C)[C@H](O[C@@H]2O[C@@H](C)[C@H](OC(C)=O)[C@@H](O[C@@H]3O[C@@H](C)[C@H](OC(C)=O)[C@@H](O[C@@H]4O[C@@H](C)[C@H](OC(C)=O)[C@@H](OC(C)=O)[C@H]4OC(C)=O)[C@H]3OC(C)=O)[C@H]2O)[C@@H](O)[C@H]1O | 1050 | 890 | 800 | 710 | 860 | 670 | 920 | 840 | 760 | 880 | 800 | 540 | 820 | 910 | 930 | 800 | 920 | 1040 | 4.79 | > 64 | MIC (Escherichia coli [5]): > 64 µM; MIC (Escherichia coli [6]): > 64 µM
CCCCCCCCCCCCO[C@@H]1O[C@@H](C)[C@H](O[C@@H]2O[C@@H](C)[C@H](OC(C)=O)[C@@H](O[C@@H]3O[C@@H](C)[C@H](OC(C)=O)[C@@H](O[C@@H]4O[C@@H](C)[C@H](OC(C)=O)[C@@H](O)[C@H]4OC(C)=O)[C@H]3OC(C)=O)[C@H]2O)[C@@H](O)[C@H]1O | 940 | 870 | 800 | 820 | 1420 | 730 | 3380 | 770 | 740 | 830 | 830 | 500 | 1010 | 970 | 940 | 1180 | 860 | 960 | 5.12 | 4 (≈ 3.92 µg/mL) | MIC (Escherichia coli [5]): > 64 µM; MIC (Escherichia coli [6]): > 64 µM
CCCCCCCCCCCCO[C@@H]1O[C@@H](C)[C@H](O[C@@H]2O[C@@H](C)[C@H](OC(C)=O)[C@@H](O[C@@H]3O[C@@H](C)[C@H](OC(C)=O)[C@@H](O[C@@H]4O[C@@H](C)[C@H](OC(C)=O)[C@@H](O)[C@H]4O)[C@H]3OC(C)=O)[C@H]2O)[C@@H](O)[C@H]1O | 8460 | 1740 | 7920 | 5300 | 8450 | 7570 | 9150 | 4840 | 1760 | 6000 | 4700 | 1360 | 7540 | 8020 | 7580 | 9470 | 1450 | 1860 | 5.04 | 4 (≈ 3.76 µg/mL) | MIC (Escherichia coli [5]): > 64 µM; MIC (Escherichia coli [6]): > 64 µM
CCCCCCCCCCCCO[C@@H]1O[C@@H](C)[C@H](O[C@@H]2O[C@@H](C)[C@H](OC(C)=O)[C@@H](O[C@@H]3O[C@@H](C)[C@H](OC(C)=O)[C@@H](O[C@@H]4O[C@@H](C)[C@H](O)[C@@H](O)[C@H]4OC(C)=O)[C@H]3OC(C)=O)[C@H]2O)[C@@H](O)[C@H]1O | 8390 | 5290 | 7470 | 6550 | 9240 | 5640 | 8900 | 6070 | 6270 | 7250 | 7170 | 2180 | 8330 | 8130 | 8430 | 8180 | 3830 | 2840 | 4.89 | 8 (≈ 7.51 µg/mL) | MIC (Escherichia coli [5]): > 64 µM; MIC (Escherichia coli [6]): > 64 µM
